Reference: ChEMBL document CHEMBL5107939, “Optimization of brain-penetrant picolinamide derived leucine-rich repeat kinase 2 (LRRK2) inhibitors” (RSC Med Chem, 2021)

Tests used:
[1] = biological target: T1, Leucine-rich repeat serine/threonine-protein kinase 2 (Homo sapiens, UniProt Q5S007, G2019S); assay: Inhibition of recombinant human GST20 tagged truncated LRRK2 G2019S mutant assessed as substrate phosphorylation preincubated for 15 mins followed by substrate addition and measured after 90 mins using fluorescein-labeled LRRK2tide as substrate in presence of ATP by TR-FRET based Lanthascreen kinase activity assay
T1 sequence (Q5S007 whole entry G2019S, the tested form may be a part): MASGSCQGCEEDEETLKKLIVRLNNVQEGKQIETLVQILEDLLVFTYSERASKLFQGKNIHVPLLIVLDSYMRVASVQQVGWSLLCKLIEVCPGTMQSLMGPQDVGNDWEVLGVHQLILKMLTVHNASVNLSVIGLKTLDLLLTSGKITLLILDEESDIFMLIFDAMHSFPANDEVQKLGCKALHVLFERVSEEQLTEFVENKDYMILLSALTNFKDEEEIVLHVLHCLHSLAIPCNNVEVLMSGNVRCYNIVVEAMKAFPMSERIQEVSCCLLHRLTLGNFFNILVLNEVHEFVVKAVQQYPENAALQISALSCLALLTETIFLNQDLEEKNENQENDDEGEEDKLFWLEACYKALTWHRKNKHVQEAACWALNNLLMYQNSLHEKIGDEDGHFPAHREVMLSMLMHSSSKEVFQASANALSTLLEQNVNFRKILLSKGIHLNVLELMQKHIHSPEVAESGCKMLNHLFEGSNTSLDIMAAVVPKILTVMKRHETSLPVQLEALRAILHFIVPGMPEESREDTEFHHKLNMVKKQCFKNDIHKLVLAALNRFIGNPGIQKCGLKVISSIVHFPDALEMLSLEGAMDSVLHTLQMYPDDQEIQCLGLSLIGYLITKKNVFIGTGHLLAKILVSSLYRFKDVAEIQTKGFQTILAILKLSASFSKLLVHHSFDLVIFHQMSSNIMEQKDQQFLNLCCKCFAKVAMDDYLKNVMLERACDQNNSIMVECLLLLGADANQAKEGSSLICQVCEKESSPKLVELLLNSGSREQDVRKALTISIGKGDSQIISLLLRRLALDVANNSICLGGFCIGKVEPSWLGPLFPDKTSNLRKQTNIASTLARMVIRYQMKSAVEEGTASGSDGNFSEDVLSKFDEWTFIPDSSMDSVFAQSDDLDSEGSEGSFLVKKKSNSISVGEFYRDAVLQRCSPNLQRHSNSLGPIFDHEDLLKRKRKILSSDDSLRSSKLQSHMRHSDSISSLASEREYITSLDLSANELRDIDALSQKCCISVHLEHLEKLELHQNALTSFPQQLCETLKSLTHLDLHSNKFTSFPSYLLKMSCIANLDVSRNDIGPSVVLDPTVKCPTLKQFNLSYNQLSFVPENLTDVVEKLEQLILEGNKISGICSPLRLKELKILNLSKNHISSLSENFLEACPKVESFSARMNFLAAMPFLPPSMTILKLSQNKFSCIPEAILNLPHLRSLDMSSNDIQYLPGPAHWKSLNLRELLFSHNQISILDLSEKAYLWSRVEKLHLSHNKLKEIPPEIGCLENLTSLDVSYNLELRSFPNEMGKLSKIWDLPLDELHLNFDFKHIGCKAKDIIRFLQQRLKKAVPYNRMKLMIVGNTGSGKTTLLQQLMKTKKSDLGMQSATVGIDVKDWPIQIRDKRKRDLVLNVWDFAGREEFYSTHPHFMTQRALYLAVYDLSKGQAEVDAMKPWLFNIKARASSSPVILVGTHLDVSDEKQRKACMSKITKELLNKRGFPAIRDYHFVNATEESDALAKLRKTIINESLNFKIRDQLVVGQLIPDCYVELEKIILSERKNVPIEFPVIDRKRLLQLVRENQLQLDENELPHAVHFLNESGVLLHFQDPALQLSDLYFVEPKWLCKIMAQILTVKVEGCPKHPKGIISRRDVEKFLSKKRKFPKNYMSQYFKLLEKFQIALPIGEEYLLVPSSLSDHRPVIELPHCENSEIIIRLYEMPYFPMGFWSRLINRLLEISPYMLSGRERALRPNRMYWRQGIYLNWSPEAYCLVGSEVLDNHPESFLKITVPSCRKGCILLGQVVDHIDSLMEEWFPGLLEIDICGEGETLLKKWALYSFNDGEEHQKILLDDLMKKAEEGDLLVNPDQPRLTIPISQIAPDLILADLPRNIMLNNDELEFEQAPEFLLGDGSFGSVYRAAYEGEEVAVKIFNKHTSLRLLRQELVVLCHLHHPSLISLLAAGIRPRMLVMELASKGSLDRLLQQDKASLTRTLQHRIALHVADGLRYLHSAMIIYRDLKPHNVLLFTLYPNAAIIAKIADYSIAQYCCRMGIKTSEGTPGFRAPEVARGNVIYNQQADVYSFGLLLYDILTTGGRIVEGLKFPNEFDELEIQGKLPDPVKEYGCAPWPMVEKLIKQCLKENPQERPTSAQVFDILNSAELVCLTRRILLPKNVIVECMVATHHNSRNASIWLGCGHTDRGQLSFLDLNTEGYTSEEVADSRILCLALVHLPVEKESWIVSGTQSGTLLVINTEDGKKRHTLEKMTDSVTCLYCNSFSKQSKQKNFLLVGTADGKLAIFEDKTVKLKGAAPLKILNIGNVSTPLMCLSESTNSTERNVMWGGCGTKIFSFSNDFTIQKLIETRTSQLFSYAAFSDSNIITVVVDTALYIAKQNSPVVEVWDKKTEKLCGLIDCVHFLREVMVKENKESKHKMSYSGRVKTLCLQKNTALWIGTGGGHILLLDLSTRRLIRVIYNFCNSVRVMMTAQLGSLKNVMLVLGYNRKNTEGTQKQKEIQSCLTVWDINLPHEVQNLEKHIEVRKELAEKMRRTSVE
Method in brief: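 Enzyme 1.25 nM in 50 mM Tris pH 8.5, 10 mM MgCl2, 0.01% Brij-35, 1 mM EGTA, 2 mM DTT, 0.05 mM orthovanadate. Compound (top 9.99 µM in DMSO, ten-point serial dilution) preincubated 15 min at RT. […] Stopped with EDTA plus 2 nM Tb anti-pERM, 1 h RT. 520/495 nm ratio read. IC50 from 4-parameter logistic fit, mean of several runs.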

[2] = biological target: T1, Leucine-rich repeat serine/threonine-protein kinase 2; assay: Inhibition of human LRRK2 G2019S mutant expressed in human SH-SY5Y cells assessed as inhibition of tetracycline induced LRRK2 phosphorylation at Ser935 residue incubated for 90 mins by MSD assay; assay type: cell-based
Method in brief: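 SH-SY5Y neuroblastoma cells carrying LRRK2 G2019S, grown in DMEM/F-12 with GlutaMax, 10% Tet-free FBS, nonessential amino acids and pen-strep at 37 °C, 5% CO2. Expression induced with Tet (2 µg/ml) 48-72 h before treatment. Compound exposure 90 min. Lysates captured on anti-LRRK2-coated MSD plates, probed for pSer935 or total LRRK2 with Sulfo-Tag read-out. IC50 from standard 4P fit of % inhibition.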

[3] = biological target: Dual specificity protein kinase CLK2 (Homo sapiens, UniProt P49760); assay: Inhibition of CLK2 (unknown origin) assessed as substrate phosphorylation using coumarin and fluorescein-labeled peptide as substrate incubated for 1 hr by Z'-LYTE kinase assay
Sequence of Dual specificity protein kinase CLK2 (P49760 whole entry): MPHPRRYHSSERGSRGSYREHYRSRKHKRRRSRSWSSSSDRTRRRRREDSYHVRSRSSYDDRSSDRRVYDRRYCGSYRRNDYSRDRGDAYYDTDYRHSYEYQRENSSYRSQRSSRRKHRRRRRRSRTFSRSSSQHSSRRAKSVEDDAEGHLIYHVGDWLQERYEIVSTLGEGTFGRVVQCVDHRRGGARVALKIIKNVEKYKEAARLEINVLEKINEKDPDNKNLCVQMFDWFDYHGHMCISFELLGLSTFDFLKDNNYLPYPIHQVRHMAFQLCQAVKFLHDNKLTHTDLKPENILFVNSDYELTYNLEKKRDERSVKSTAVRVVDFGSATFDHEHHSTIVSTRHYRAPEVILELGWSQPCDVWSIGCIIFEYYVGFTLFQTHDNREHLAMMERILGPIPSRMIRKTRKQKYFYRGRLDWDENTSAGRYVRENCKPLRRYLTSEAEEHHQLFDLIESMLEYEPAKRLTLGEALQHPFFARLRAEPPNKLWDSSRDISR
Method in brief: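 CLK2 Z'-LYTE coupled-enzyme kit format, 10-point titration from DMSO; enzyme, substrate and compound reacted 1 h at ambient temperature; after development solution, read at excitation 400 nm; activity from coumarin 445 nm/fluorescein 520 nm emission ratio.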

Homo sapiens = species: Homo sapiens; assay: Selectivity ratio, ratio of IC50 for inhibition of CLK2 (unknown origin) to IC50 for inhibition of recombinant human GST20 tagged truncated LRRK2 G2019S mutant
[4] = Plasma clearance in po dosed CD rat measured after 120 mins by LC-MS/MS analysis; assay type: ADME, organism-based
[5] = Intrinsic clearance in po dosed CD rat measured after 120 mins by LC-MS/MS analysis; assay type: ADME, organism-based; settings: in vivo, 2 h
[6] = MRT in po dosed CD rat measured after 120 mins by LC-MS/MS analysis; assay type: ADME, organism-based; settings: in vivo
[7] = biological target: Sodium channel protein type 5 subunit alpha (Homo sapiens, UniProt Q14524); assay: Inhibition of human NaV1.5 expressed in HEK293 by PatchXpress automated patch clamp assay; assay type: cell-based
Sequence of Sodium channel protein type 5 subunit alpha (Q14524 whole entry): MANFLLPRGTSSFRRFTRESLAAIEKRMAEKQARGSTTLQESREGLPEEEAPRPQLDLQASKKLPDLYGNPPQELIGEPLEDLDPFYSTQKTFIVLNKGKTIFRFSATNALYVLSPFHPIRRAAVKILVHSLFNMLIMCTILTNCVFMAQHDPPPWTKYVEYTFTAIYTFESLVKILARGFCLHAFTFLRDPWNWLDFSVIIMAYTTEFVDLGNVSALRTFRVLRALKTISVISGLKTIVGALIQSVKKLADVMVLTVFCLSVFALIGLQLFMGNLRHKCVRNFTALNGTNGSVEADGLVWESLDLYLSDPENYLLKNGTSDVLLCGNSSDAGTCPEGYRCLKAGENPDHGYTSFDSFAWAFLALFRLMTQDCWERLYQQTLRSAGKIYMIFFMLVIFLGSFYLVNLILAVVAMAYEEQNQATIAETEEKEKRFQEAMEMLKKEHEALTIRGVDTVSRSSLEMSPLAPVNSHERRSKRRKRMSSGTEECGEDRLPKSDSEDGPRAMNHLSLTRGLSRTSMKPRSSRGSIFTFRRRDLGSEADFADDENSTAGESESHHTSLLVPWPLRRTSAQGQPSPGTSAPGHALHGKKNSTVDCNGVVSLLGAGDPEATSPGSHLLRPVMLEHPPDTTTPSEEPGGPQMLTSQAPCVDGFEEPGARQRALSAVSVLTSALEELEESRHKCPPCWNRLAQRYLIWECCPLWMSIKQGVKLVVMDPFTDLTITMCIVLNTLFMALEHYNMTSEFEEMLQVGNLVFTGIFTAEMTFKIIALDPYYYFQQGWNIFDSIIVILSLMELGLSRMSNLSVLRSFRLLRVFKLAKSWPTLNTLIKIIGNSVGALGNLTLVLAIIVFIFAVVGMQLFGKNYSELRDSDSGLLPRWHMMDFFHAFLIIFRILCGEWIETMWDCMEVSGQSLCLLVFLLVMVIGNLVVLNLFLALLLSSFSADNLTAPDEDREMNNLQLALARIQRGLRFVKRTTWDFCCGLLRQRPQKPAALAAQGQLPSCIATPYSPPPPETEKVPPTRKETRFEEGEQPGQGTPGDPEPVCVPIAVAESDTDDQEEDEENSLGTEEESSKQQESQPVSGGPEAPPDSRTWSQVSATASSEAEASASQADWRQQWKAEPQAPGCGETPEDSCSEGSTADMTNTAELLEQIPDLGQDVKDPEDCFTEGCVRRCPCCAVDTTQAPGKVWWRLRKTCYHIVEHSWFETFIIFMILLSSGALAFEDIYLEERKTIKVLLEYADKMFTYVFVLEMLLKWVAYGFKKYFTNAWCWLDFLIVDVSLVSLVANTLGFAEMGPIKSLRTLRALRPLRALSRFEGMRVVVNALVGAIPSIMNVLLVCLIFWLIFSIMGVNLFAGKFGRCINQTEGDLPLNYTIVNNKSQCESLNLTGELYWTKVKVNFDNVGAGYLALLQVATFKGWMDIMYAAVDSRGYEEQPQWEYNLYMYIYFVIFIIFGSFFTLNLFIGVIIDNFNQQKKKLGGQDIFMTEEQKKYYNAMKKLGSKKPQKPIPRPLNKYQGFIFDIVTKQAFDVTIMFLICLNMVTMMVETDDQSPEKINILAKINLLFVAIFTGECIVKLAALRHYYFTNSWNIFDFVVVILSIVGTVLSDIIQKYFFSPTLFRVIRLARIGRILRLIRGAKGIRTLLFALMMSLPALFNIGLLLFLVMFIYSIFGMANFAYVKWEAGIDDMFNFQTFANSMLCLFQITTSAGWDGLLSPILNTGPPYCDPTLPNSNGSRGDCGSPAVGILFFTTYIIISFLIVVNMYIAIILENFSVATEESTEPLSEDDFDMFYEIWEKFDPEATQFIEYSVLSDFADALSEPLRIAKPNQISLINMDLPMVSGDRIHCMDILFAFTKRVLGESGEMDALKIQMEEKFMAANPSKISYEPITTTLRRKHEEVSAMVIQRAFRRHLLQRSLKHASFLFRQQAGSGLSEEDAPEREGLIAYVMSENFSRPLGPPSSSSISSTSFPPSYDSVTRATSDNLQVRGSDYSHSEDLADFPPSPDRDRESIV

P-gp (rat Mdr1a) [8] = assay: Substrate activity at P-gp (unknown origin) expressed in LLC-PK1 cells transfected with rat Mdr1a assessed as efflux ratio of apparent permeability across basolateral to apical side to apparent permeability across apical to basolateral side at 1 uM incubated for 3 hrs by LC-MSMS analysis; assay type: ADME, cell-based, Sus scrofa; settings: pig
P-gp (rat Mdr1a) [9] = assay: Substrate activity at P-gp (unknown origin) expressed in LLC-PK1 cells transfected with rat Mdr1a assessed as apparent permeability at 1 uM incubated for 3 hrs by LC-MSMS analysis; assay type: ADME, cell-based, Sus scrofa; settings: pig
[10] = Plasma clearance in po dosed Beagle dog and measured upto 24 hrs by LC-MS/MS analysis; assay type: ADME, organism-based, Canis lupus familiaris
[11] = Intrinsic clearance in po dosed Beagle dog and measured upto 24 hrs by LC-MS/MS analysis; assay type: ADME, organism-based, Canis lupus familiaris; settings: in vivo
[12] = MRT in po dosed Beagle dog and measured upto 24 hrs by LC-MS/MS analysis; assay type: ADME, organism-based, Canis lupus familiaris; settings: in vivo
[13] = Brain to plasma permeability coefficient, Kp in CD rat plasma assessed as unbound fraction at 3 to 100 mg/kg, po and measured after 2 hrs by LC/MS/MS analysis; assay type: ADME, organism-based; settings: in vivo, dose 3-100 mg/kg
[14] = Mutagenicity in Salmonella typhimurium TA1535 at 30 to 5000 ug in presence of S9 metabolic activation system for 48 hrs by ames test; assay type: toxicity, Salmonella enterica subsp. enterica serovar Typhimurium; settings: in vitro, dose 30-5000 µg
Method in brief: (§1)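 Plate incorporation Ames test with S9 from phenobarbital/beta-naphthoflavone-induced male Wistar Han rat liver; 30, 100, 300, 1000, 3000, 5000 µg/plate; triplicate minimal glucose agar plates with trace histidine; 48 h at 37 °C; positive if 2-fold revertant increase over vehicle with dose relation.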

[15] = Mutagenicity in Salmonella typhimurium TA98 at 30 to 5000 ug in presence of S9 metabolic activation system for 48 hrs by ames test; assay type: toxicity, Salmonella enterica subsp. enterica serovar Typhimurium; settings: dose 30-5000 µg; method in brief: as §1
[16] = Mutagenicity in Salmonella typhimurium TA100 at 30 to 5000 ug in presence of S9 metabolic activation system for 48 hrs by ames test; assay type: toxicity, Salmonella enterica subsp. enterica serovar Typhimurium; settings: dose 30-5000 µg; method in brief: as §1
[17] = In vivo inhibition of LRRK2 in CD rat assessed as reduction in serine 935 phosphorylated LRRK2 in striatum at 10 mg/kg, po and measured after 2 hrs by MSD immunoassay; assay type: functional
Method in brief: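 Male CD rats (125-150 g) dosed orally with compound suspended in 10% Tween 80 (5 mL/kg) or vehicle, euthanized by CO2 2 h later; striatum dissected, frozen on dry ice; pSer935 LRRK2 measured by MSD immunoassay as pSer935/total LRRK2 ratio, mean ± S.E.M.; one-way ANOVA with Dunnett's post hoc test.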

Compound	IC50 [1]	IC50 [2]	IC50 [3]	Ratio IC50 (Homo sapiens)	other results
CC(C)(O)[C@@H]1CCN(c2cnc(C(F)(F)F)c(NC(=O)c3cccc(-c4cnn(CC(F)(F)F)c4)n3)c2)C1	0.01 µM	0.0007 µM	0.442 µM	42	CL/F [4]: 42 mL/min/kg; CL [5]: 2780 mL/min/kg; MRT [6]: 1.7 h; IC50 [7]: 30 µM
Cn1cc(-c2cccc(C(=O)Nc3cc(N4CC[C@@H](C(C)(C)O)C4)cnc3C(F)(F)F)n2)cn1	0.017 µM	0.021 µM	0.062 µM	4	efflux ratio at 3 h, 1 µM (P-gp (rat Mdr1a) [8]): 0.94; Papp at 3 h, 1 µM (P-gp (rat Mdr1a) [9]): 29 ×10⁻⁶ cm/s; CL/F [4]: 6.7 mL/min/kg; CL [5]: 271 mL/min/kg; MRT [6]: 4.9 h; CL/F [10]: 4.8 mL/min/kg; CL [11]: 1029 mL/min/kg; MRT [12]: 9.4 h; Kp [13]: 0.4
CCn1cc(-c2cccc(C(=O)Nc3cc(N4CC[C@@H](C(C)(C)O)C4)cnc3C(F)(F)F)n2)cn1	0.04 µM	0.007 µM	0.03 µM		
CC(C)(O)[C@@H]1CCN(c2cc(N)c(C(F)(F)F)cn2)C1					Activity [14]: Toxic; Activity [15]: Toxic; Activity [16]: Toxic
Cn1cc(-c2cccc(C(=O)Nc3cnn(C4CCC4)c3)c2F)cn1	0.07 µM	1.65 µM	0.716 µM	10	
Cc1cnc(N2C[C@@H](C)O[C@@H](C)C2)cc1NC(=O)c1cccc(-c2cnn(C)c2)n1	0.009 µM	0.024 µM	0.124 µM	14	
C[C@@H]1[C@H](O)CCN1c1cc(NC(=O)c2cccc(-c3cnn(C)c3)n2)c(C(F)(F)F)cn1	0.005 µM	0.003 µM	0.086 µM		
Cn1cc(-c2nc(C(=O)Nc3cnn(C4CCC4)c3)cs2)cn1		0.271 µM	0.119 µM	8.5	
Cn1cc(-c2cccc(C(=O)Nc3cc(N4CC5(C(C)(C)O)CC4C5)ncc3C(F)(F)F)n2)cn1	0.009 µM	0.002 µM	0.0096 µM		
C[C@@H]1CN(c2cc(NC(=O)c3cccc(-c4cnn(C)c4)n3)c(C(F)(F)F)cn2)C[C@H](C)O1	0.004 µM	0.0015 µM	0.021 µM	5	
C[C@H]1CN(c2cc(NC(=O)c3cccc(-c4cnn(C)c4)n3)c(C(F)(F)F)cn2)CCN1C1COC1	0.0015 µM		0.008 µM	5	CL/F [4]: 2.7 mL/min/kg; CL [5]: 4081 mL/min/kg; MRT [6]: 2.2 h
C[C@@H]1CN(c2cc(-c3n[nH]c4ccc(OC5(C)CC5)cc34)ncn2)C[C@H](C)O1 [MLi-2]					inhibition in vivo at 10 mg/kg [17]: 72%
Cn1cc(-c2nccc(C(=O)Nc3cnn(C4CCC4)c3)n2)cn1		0.953 µM	17.2 µM	505	
CC(C)(O)[C@@H]1CCN(c2cnc(C(F)(F)F)c(NC(=O)c3cccc(-c4cnn(CC5(C(F)(F)F)CC5)c4)n3)c2)C1	0.008 µM	0.0003 µM	0.47 µM	59	CL/F [4]: 87 mL/min/kg; MRT [6]: 1.2 h
COC1CN(c2cc(NC(=O)c3cccc(-c4cnn(C)c4)n3)c(C(F)(F)F)cn2)C1	0.028 µM	0.0028 µM	0.067 µM	2.4	
Cc1nc(N)cc(N2CC[C@@H](C(C)(C)O)C2)n1					Activity [14]: Non-Toxic; Activity [15]: Non-Toxic; Activity [16]: Non-Toxic
CC(C)(O)[C@@H]1CCN(c2cnc(C(F)(F)F)c(NC(=O)c3cccc(-c4cnn(C5CCC5)c4)n3)c2)C1	0.019 µM	0.0013 µM	0.091 µM	5	CL/F [4]: 31.4 mL/min/kg; MRT [6]: 2.1 h
CC(C)(O)[C@@H]1CCN(c2cnc(C(F)(F)F)c(N)c2)C1					Activity [14]: Non-Toxic; Activity [15]: Non-Toxic; Activity [16]: Non-Toxic
CC(C)(O)[C@@H]1CCN(c2cnc(C(F)(F)F)c(NC(=O)c3cccc(-c4cnn(CC5CC5)c4)n3)c2)C1	0.0086 µM	0.0004 µM	0.023 µM	3	CL/F [4]: 38 mL/min/kg; CL [5]: 78464 mL/min/kg; MRT [6]: 2.9 h
Cn1cc(-c2cccc(C(=O)Nc3cc(N4CC(O)C4)ncc3C(F)(F)F)n2)cn1	0.0048 µM	0.0075 µM	0.064 µM	13	
Cn1cc(-c2cccc(C(=O)Nc3cnn(C4CCC4)c3)n2)cn1	0.053 µM	0.905 µM	5.96 µM	112	
Cc1nc(NC(=O)c2cccc(-c3cnn(C)c3)n2)cc(N2CC[C@@H](C(C)(C)O)C2)n1	0.004 µM	0.042 µM	0.255 µM		
C[C@@H]1[C@@H](O)CN1c1cc(NC(=O)c2cccc(-c3cnn(C)c3)n2)c(C(F)(F)F)cn1	0.002 µM	0.002 µM	0.012 µM		
